Data reported in ChEMBL document CHEMBL1158358, “Synthesis, antimicrobial and cytotoxic activities of some 5-arylidene-4-thioxo-thiazolidine-2-ones” (Eur J Med Chem, 2009).
In brackets after ≈: the same amount, converted by molar mass.

Legend:
Format in all cases: functional
[1] = test system: Bacillus subtilis; assay: Antimicrobial activity against Bacillus subtilis UFPEDA 16 at 300 ug/disk after 24 hrs by disk diffusion method; details: UFPEDA 16, 24 h, read-out: IZ
Method in brief: (§1)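 Preliminary screen by disk diffusion. Paper disks (6 mm) holding 300 µg of compound were placed on agar plates inoculated with a standardized microbial suspension. DMSO-only disks served as negative controls. A mean inhibition zone below 7 mm was scored as no sensitivity. Values are means, n = 3.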

[2] = test system: Enterococcus faecalis; assay: Antimicrobial activity against multidrug-resistant Enterococcus faecalis H.C. 24962 isolate after 20 hrs by twofold serial dilution technique; details: H.C. 24962, 20 h
Method in brief: (§2)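 Twofold serial dilution MIC in agar plates against Gram-positive strains and multidrug-resistant clinical isolates. Inoculum applied was 10⁵ CFU/plate. Plates with culture medium plus DMSO served as negative control. MIC was read after incubation at 35 °C for 20 h.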

[3] = test system: Staphylococcus aureus; assay: Antimicrobial activity against Staphylococcus aureus UFPEDA 01 after 20 hrs by twofold serial dilution technique; details: UFPEDA 01, 20 h; method in brief: as §2
[4] = test system: Bacillus subtilis; assay: Antimicrobial activity against Bacillus subtilis UFPEDA 16 after 20 hrs by twofold serial dilution technique; details: UFPEDA 16, 20 h
Method in brief: (§3)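 MIC was determined by twofold serial dilution. Bacteria were tested in plates at 10⁵ CFU/plate and read after 20 h. C. albicans was tested in tubes at 10³ CFU/tube and read after 48 h. All incubations were at 35 °C. Medium plus DMSO served as the negative control.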

[5] = test system: NCI-H292; assay: Cytotoxicity against human NCI-H292 cells at 10 ug/mL after 72 hrs by MTT assay; details: NCI-H292, 72 h, read-out: GI
Method in brief: (§4)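 MTT antiproliferative assay. Cells were diluted to 10⁵ cells/mL in 96-well plates and preincubated for 24 h at 37 °C in humid 5% CO₂. Compounds or vincristine (reference) were then added. Formazan was dissolved and OD read at 540 nm, compared with medium-only control cells. Run in triplicate.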

[6] = test system: Staphylococcus; assay: Antimicrobial activity against coagulase-negative Staphylococcus H.A.M. 338 isolate after 20 hrs by twofold serial dilution technique; details: H.A.M. 338, 20 h; method in brief: as §3
[7] = test system: NCI-H292; assay: Cytotoxicity against human NCI-H292 cells at 1.25 ug/mL after 72 hrs by MTT assay; details: NCI-H292, 72 h, read-out: GI; method in brief: as §4
[8] = test system: Escherichia coli; assay: Antimicrobial activity against Escherichia coli UFPEDA 224 at 300 ug/disk after 24 hrs by disk diffusion method; details: UFPEDA 224, 24 h, read-out: IZ; method in brief: as §1
[9] = test system: Candida albicans; assay: Antimicrobial activity against Candida albicans UFPEDA 1007 at 300 ug/disk after 48 hrs by disk diffusion method; details: UFPEDA 1007, 48 h, read-out: IZ; method in brief: as §1
[10] = test system: Micrococcus luteus; assay: Antimicrobial activity against Micrococcus luteus UFPEDA 06 after 20 hrs by twofold serial dilution technique; details: UFPEDA 06, 20 h; method in brief: as §3
[11] = test system: Candida albicans; assay: Antimicrobial activity against Candida albicans UFPEDA 1007 after 48 hrs by twofold serial dilution technique; details: UFPEDA 1007, 48 h; method in brief: as §3
[12] = test system: Mycolicibacterium smegmatis; assay: Antimicrobial activity against Mycobacterium smegmatis UFPEDA 71 after 20 hrs by twofold serial dilution technique; details: UFPEDA 71, 20 h; method in brief: as §3
[13] = test system: Pseudomonas aeruginosa; assay: Antimicrobial activity against Pseudomonas aeruginosa UFPEDA 39 at 300 ug/disk after 24 hrs by disk diffusion method; details: UFPEDA 39, 24 h, read-out: IZ; method in brief: as §1
[14] = test system: HEp-2; assay: Cytotoxicity against human Hep2 cells at 5 ug/mL after 72 hrs by MTT assay; details: HEp-2, 72 h, read-out: GI; method in brief: as §4
[15] = test system: Enterococcus faecalis; assay: Antimicrobial activity against Enterococcus faecalis UFPEDA 138 at 300 ug/disk after 24 hrs by disk diffusion method; details: UFPEDA 138, 24 h, read-out: IZ; method in brief: as §1
[16] = test system: HEp-2; assay: Cytotoxicity against human Hep2 cells at 10 ug/mL after 72 hrs by MTT assay; details: HEp-2, 72 h, read-out: GI; method in brief: as §4
[17] = test system: Mycolicibacterium smegmatis; assay: Antimicrobial activity against Mycobacterium smegmatis UFPEDA 71 at 300 ug/disk after 24 hrs by disk diffusion method; details: UFPEDA 71, 24 h, read-out: IZ; method in brief: as §1
[18] = test system: Serratia marcescens; assay: Antimicrobial activity against Serratia marcescens UFPEDA 398 at 300 ug/disk after 24 hrs by disk diffusion method; details: UFPEDA 398, 24 h, read-out: IZ; method in brief: as §1
[19] = test system: Enterococcus faecalis; assay: Antimicrobial activity against multidrug-resistant Enterococcus faecalis H.C. 24708 isolate after 20 hrs by twofold serial dilution technique; details: H.C. 24708, 20 h; method in brief: as §2
[20] = test system: Staphylococcus aureus; assay: Antimicrobial activity against multidrug-resistant Staphylococcus aureus H.C. 20794 isolate after 20 hrs by twofold serial dilution technique; details: H.C. 20794, 20 h; method in brief: as §2
[21] = test system: Micrococcus luteus; assay: Antimicrobial activity against Micrococcus luteus UFPEDA 06 at 300 ug/disk after 24 hrs by disk diffusion method; details: UFPEDA 06, 24 h, read-out: IZ; method in brief: as §1
[22] = test system: Staphylococcus aureus; assay: Antimicrobial activity against multidrug-resistant Staphylococcus aureus H.C. 21141 isolate after 20 hrs by twofold serial dilution technique; details: H.C. 21141, 20 h; method in brief: as §2
[23] = test system: Staphylococcus aureus; assay: Antimicrobial activity against multidrug-resistant Staphylococcus aureus H.C. 20981 isolate after 20 hrs by twofold serial dilution technique; details: H.C. 20981, 20 h; method in brief: as §2
[24] = test system: Staphylococcus aureus; assay: Antimicrobial activity against Staphylococcus aureus UFPEDA 01 at 300 ug/disk after 24 hrs by disk diffusion method; details: UFPEDA 01, 24 h, read-out: IZ; method in brief: as §1
[25] = test system: Enterococcus faecalis; assay: Antimicrobial activity against Enterococcus faecalis UFPEDA 138 after 20 hrs by twofold serial dilution technique; details: UFPEDA 138, 20 h; method in brief: as §3
[26] = test system: Enterococcus faecalis; assay: Antimicrobial activity against multidrug-resistant Enterococcus faecalis H.C. 21944 isolate after 20 hrs by twofold serial dilution technique; details: H.C. 21944, 20 h; method in brief: as §2
[27] = test system: HEp-2; assay: Cytotoxicity against human Hep2 cells at 1.25 ug/mL after 72 hrs by MTT assay; details: HEp-2, 72 h, read-out: GI; method in brief: as §4
[28] = test system: Staphylococcus aureus; assay: Antimicrobial activity against multidrug-resistant Staphylococcus aureus H.C. 20489 isolate after 20 hrs by twofold serial dilution technique; details: H.C. 20489, 20 h; method in brief: as §2
[29] = test system: NCI-H292; assay: Cytotoxicity against human NCI-H292 cells at 5 ug/mL after 72 hrs by MTT assay; details: NCI-H292, 72 h, read-out: GI; method in brief: as §4
[30] = test system: Staphylococcus; assay: Antimicrobial activity against coagulase-negative Staphylococcus H.A.M. 278 isolate after 20 hrs by twofold serial dilution technique; details: H.A.M. 278, 20 h; method in brief: as §3
[31] = test system: Staphylococcus aureus; assay: Antimicrobial activity against multidrug-resistant Staphylococcus aureus H.C. 20905 isolate after 20 hrs by twofold serial dilution technique; details: H.C. 20905, 20 h; method in brief: as §2
[32] = test system: NCI-H292; assay: Cytotoxicity against human NCI-H292 cells at 2.5 ug/mL after 72 hrs by MTT assay; details: NCI-H292, 72 h, read-out: GI; method in brief: as §4
[33] = test system: Enterococcus faecalis; assay: Antimicrobial activity against multidrug-resistant Enterococcus faecalis H.C. 21752 isolate after 20 hrs by twofold serial dilution technique; details: H.C. 21752, 20 h; method in brief: as §2
[34] = test system: Staphylococcus aureus; assay: Antimicrobial activity against multidrug-resistant Staphylococcus aureus H.C. 21036 isolate after 20 hrs by twofold serial dilution technique; details: H.C. 21036, 20 h; method in brief: as §2
[35] = test system: HEp-2; assay: Cytotoxicity against human Hep2 cells at 2.5 ug/mL after 72 hrs by MTT assay; details: HEp-2, 72 h, read-out: GI; method in brief: as §4

Structure (SMILES)	zone of inhibition at 300 µg/disc [1]	MIC [2]	MIC [3]	MIC [4]	inhibition of growth at 10 µg/mL [5]	MIC [6]	inhibition of growth at 1.25 µg/mL [7]	zone of inhibition at 300 µg/disc [8]	zone of inhibition at 300 µg/disc [9]	MIC [10]	MIC [11]	MIC [12]	zone of inhibition at 300 µg/disc [13]	inhibition of growth at 5 µg/mL [14]	zone of inhibition at 300 µg/disc [15]	inhibition of growth at 10 µg/mL [16]	zone of inhibition at 300 µg/disc [17]	zone of inhibition at 300 µg/disc [18]	MIC [19]	MIC [20]	other results
O=C1NC(=S)/C(=C/c2ccc(Cl)cc2)S1	22 mm	16 µg/mL (≈ 62.6 µM)	4 µg/mL (≈ 15.6 µM)	16 µg/mL (≈ 62.6 µM)	41.4%	4 µg/mL (≈ 15.6 µM)	10%	< 7 mm	12 mm	32 µg/mL (≈ 125 µM)	64 µg/mL (≈ 250 µM)	32 µg/mL (≈ 125 µM)	< 7 mm	16.1%	17 mm	22.2%	20 mm	< 7 mm	16 µg/mL (≈ 62.6 µM)	2 µg/mL (≈ 7.82 µM)	zone of inhibition at 300 µg/disc [21]: 25 mm; MIC [22]: 8 µg/mL (≈ 31.3 µM); MIC [23]: 2 µg/mL (≈ 7.82 µM); zone of inhibition at 300 µg/disc [24]: 27 mm; MIC [25]: 32 µg/mL (≈ 125 µM); MIC [26]: 16 µg/mL (≈ 62.6 µM); inhibition of growth at 1.25 µg/mL [27]: 0.92%; MIC [28]: 2 µg/mL (≈ 7.82 µM); inhibition of growth at 5 µg/mL [29]: 35.8%; MIC [30]: 4 µg/mL (≈ 15.6 µM); MIC [31]: 2 µg/mL (≈ 7.82 µM); inhibition of growth at 2.5 µg/mL [32]: 28.6%; MIC [33]: 16 µg/mL (≈ 62.6 µM); MIC [34]: 2 µg/mL (≈ 7.82 µM)
O=C1NC(=S)/C(=C/c2cccc(Br)c2)S1	26 mm	16 µg/mL (≈ 53.3 µM)	4 µg/mL (≈ 13.3 µM)	8 µg/mL (≈ 26.6 µM)	42.4%	64 µg/mL (≈ 213 µM)	4.67%	< 7 mm	14 mm	8 µg/mL (≈ 26.6 µM)	64 µg/mL (≈ 213 µM)	16 µg/mL (≈ 53.3 µM)	< 7 mm	-1.04%	25 mm	23.6%	25 mm	< 7 mm	8 µg/mL (≈ 26.6 µM)	8 µg/mL (≈ 26.6 µM)	inhibition of growth at 2.5 µg/mL [35]: -1.82%; zone of inhibition at 300 µg/disc [21]: 29 mm; MIC [22]: 32 µg/mL (≈ 107 µM); MIC [23]: 16 µg/mL (≈ 53.3 µM); zone of inhibition at 300 µg/disc [24]: 28 mm; MIC [25]: 16 µg/mL (≈ 53.3 µM); MIC [26]: 16 µg/mL (≈ 53.3 µM); inhibition of growth at 1.25 µg/mL [27]: -5.3%; MIC [28]: 8 µg/mL (≈ 26.6 µM); inhibition of growth at 5 µg/mL [29]: 22%; MIC [30]: 64 µg/mL (≈ 213 µM); MIC [31]: 16 µg/mL (≈ 53.3 µM); inhibition of growth at 2.5 µg/mL [32]: 11.1%; MIC [33]: 8 µg/mL (≈ 26.6 µM); MIC [34]: 16 µg/mL (≈ 53.3 µM)
